# Mot1-301 SUMO: blocks SUMOylation pathway, rescuing yeast Mot1-301 growth. S. cerevisiae Mot1-301 growth rescue, ATP luminescence, 38.5C; percent above DMSO median, 100 means doubled. growth rescue, % at 18.8 µM. 320,000 tested, 1% active. AID 2716;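 active = every valid replicate shows activation above 250% relative to neutral control wells; inactive = the rest, any valid replicate at or below 250%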;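 also: OY570 slx delta 5 strain wells were the positive control but not used for scaling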
# KCNQ1 act: potentiates or activates the human KCNQ1 potassium channel; AID 2648; P51787; 310,000 tested, 0.35% active; B-score at 10 µM; CHO-K1 KCNQ1, thallium flux FluxOR fluorescence; hits give high values;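 active = fluorescence ratio B-score, a plate-corrected score, at least three library SD, with initial intensity B-score within 5 SD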
# Target sequence (P51787 whole entry, looked up): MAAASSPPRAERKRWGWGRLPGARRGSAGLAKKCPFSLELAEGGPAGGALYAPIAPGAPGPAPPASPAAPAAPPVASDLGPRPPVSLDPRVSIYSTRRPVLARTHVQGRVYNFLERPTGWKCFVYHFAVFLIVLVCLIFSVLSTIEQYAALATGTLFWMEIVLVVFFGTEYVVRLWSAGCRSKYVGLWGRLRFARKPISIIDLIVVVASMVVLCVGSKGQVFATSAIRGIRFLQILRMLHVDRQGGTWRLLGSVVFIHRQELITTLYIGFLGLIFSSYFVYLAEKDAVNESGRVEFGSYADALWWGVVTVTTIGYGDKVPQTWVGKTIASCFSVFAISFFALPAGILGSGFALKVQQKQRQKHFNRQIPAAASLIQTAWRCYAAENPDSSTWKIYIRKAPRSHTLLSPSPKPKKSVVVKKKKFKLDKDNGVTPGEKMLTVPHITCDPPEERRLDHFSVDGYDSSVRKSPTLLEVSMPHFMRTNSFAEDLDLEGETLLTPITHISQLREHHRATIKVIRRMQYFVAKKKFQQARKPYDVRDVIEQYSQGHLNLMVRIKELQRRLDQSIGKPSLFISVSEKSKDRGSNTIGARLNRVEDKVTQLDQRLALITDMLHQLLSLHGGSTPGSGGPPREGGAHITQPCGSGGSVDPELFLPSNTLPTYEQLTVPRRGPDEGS
#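 assay system = CHO-K1 cells stably expressing KCNQ1 | medium = assay buffer, equal DMSO in all wells | timing = 37 °C overnight plating, 90-min dark dye load, 20-min compound pretreatment | measured by = kinetic FluxOR thallium fluorescence, 10-s 1-Hz baseline, 110-s post-stimulus read | measure = fluorescence change relative to baseline, converted to B score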
# hERG protect: shields human hERG channel from block by proarrhythmic agents. activation (rescue from dofetilide block), less the hit threshold, % at 10 µM. CHO-hERG, FluxOR thallium flux, dofetilide IC70 present. 310,000 tested, 0.51% active;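 active = activation above the mean of controls blocked by dofetilide plus 5 SD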;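 also: thallium influx through hERG after potassium depolarization seen as dye fluorescence rise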
# KCNQ1 inh: human KCNQ1 channel inhibition; AID 2642; B-score at 10 µM; P51787; CHO-K1 KCNQ1, FluxOR thallium flux fluorescence; hits give high values; 310,000 tested, 1.3% active;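 active = compounds whose thallium flux B-score, printed positive for inhibition, exceeds three library SD while starting fluorescence stays within three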;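 also: channel opened by potassium depolarization with thallium stimulus after 20 min compound exposure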
# Cl transport mod: modulators of human KCC2 chloride dependent transport; Q9H2X9; KCC2 cells, thallium flux FluoZin-2 fluorescence; B-score of Tl+ flux slope (higher = more flux/activation; lower = inhibition) at 10 µM; 190,000 tested, 2.2% active;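 active = thallium flux slope and its plate-corrected score both differing from the plate sample mean at a set confidence after two filtering rounds, in either direction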;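 also: slope of fluorescence scaled to starting intensity during 10 to 20 s after thallium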
# AI-2 QS modul: Vibrio harveyi AI-2 quorum sensing modulation; 300,000 tested, 0.4% active; activity change, % at 7.5 µM; AID 2094; Vibrio harveyi JMH597 AI-2 luminescence/OD600 ratio, 9 h; hits give low values; strain lacks LuxN and CqsS sensors; 0 = neutral-control median; in the data active = activity change below about -75%, passing the limit was not always enough; inconclusive = no clear call, values can overlap the other calls;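 also: luminescence divided by OD600 gain over 9 h not by final OD600 alone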
# KCC2 sec1: KCC2 (human) modulation, secondary assay; shares compounds with Cl transport mod; HEK293-KCC2, thallium flux, FluoZin2 fluorescence; hits give high values; normalised thallium flux (F/F0 slope) at 10 µM; 3,700 tested, 15% active;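 active = thallium flux slope above the same plate's solvent-only control mean plus 3 SD; inconclusive = the two replicate wells disagree; inactive = no significant difference from solvent-only control wells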
# KCC2 bumet counter: bumetanide-insensitive thallium flux in KCC2 cells with ouabain, counter-screen; shares compounds with Cl transport mod; AID 1714; 3,700 tested, 49% active; normalized thallium flux at 10 µM; HEK293-KCC2 + bumetanide/ouabain, thallium flux FluoZin2; hits give high values;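 active = thallium entry rate above the same plate's blocked-transporter control wells by more than 3 SD; inconclusive = the two repeat wells disagree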;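 also: raw slope of fluorescence over initial fluorescence between 10 and 20 s after thallium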
# KCC2 sec2: confirmation of human KCC2 transport modulators; shares compounds with Cl transport mod; HEK293-KCC2, thallium flux FluoZin2 fluorescence; actives lie on both sides; F/F0 rise rate, 10–20 s post-thallium; normalized thallium flux at 10 µM; 3,700 tested, 23% active;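 active = thallium flux slope more than 3 SD above or below the plate's solvent-only control mean, mostly below; inconclusive = the two repeat wells disagreed; inactive = no significant shift from solvent-only controls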;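 also: raw slope with 0.1% DMSO as baseline and bumetanide as block control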
# HEK counter1: parental HEK flux effect, counter-screen; shares compounds with Cl transport mod; HEK293 parental cells, thallium flux FluoZin2, ouabain; baseline-ratio fluorescence slope, 10–20 s after thallium; thallium flux rate (normalised fluorescence) at 10 µM; 3,700 tested, 46% active;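 active = thallium flux rate significantly above the same plate's solvent-only control wells, beyond their mean plus 3 SD; inconclusive = the two replicate wells gave conflicting results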
# KCC2 ouabain: modulates human KCC2 on retest with ouabain. shares compounds with Cl transport mod. HEK293-KCC2, thallium flux FluoZin2 fluorescence; bidirectional: low = inhibitor, high = activator. raw Tl+ flux slope (below DMSO = inhibition, above = activation) at 10 µM. 3,700 tested, 48% active. AID 1717;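 active = thallium flux slope beyond 3 SD from same-plate DMSO control mean in most replicates, usually higher, sometimes lower; inconclusive = repeat tests gave conflicting results; inactive = no significant difference from controls in most replicates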;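 also: slope of initial-normalized fluorescence between seconds 10 and 20 after thallium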
# HEK293 Tl flux2: counter-screen for KCC2 modulators: effect in parental HEK293 cells. thallium flux FluoZin-2 fluorescence slope. AID 1718. shares compounds with Cl transport mod. 3,700 tested, 33% active. thallium flux slope at 10 µM;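 active = thallium flux slope above the same plate's solvent-control mean plus 3 SD in both duplicate wells; inconclusive = duplicate wells that disagreed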;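 also: run without ouabain in cells lacking the KCC2 cotransporter; slope of fluorescence scaled to its starting value between 10 and 20 s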
# * = called active by the depositor; i = inactive; ? = inconclusive; nt = not tested or not shown. Rows were chosen to be rich in hits. Some 4.2% of all compounds tested hit in one or more screens of this group.
SMILES,Mot1-301 SUMO,KCNQ1 act,hERG protect,KCNQ1 inh,Cl transport mod,AI-2 QS modul,KCC2 sec1,KCC2 bumet counter,KCC2 sec2,HEK counter1,KCC2 ouabain,HEK293 Tl flux2
Cc1cccc(Nc2nc(OCC#N)nc(N(C)C)n2)c1,-8.1,i,-4.9,i,nt,14.2,nt,nt,nt,nt,nt,nt
CN(C)S(=O)(=O)c1ccc(C(=O)NNC(=O)C2COc3ccccc3O2)cc1 (configuration not stated),6.6,i,-2.6,i,-0.257,-36.2,nt,nt,nt,nt,nt,nt
O=C(CSc1nnc2ccc(-c3ccccn3)nn12)Nc1ccccc1F,158.7,i,-15.2,i,nt,21.4,nt,nt,nt,nt,nt,nt
Cn1nc(C(F)(F)F)cc1C(=O)NC1CCCCCC1,-0.2,i,-5.1,i,-0.858,11.4,nt,nt,nt,nt,nt,nt
CC1C(c2ccccc2)N(C)C(c2ccccc2)C(C)C1(O)C#Cc1ccccc1 (configuration not stated),21.9,nt,nt,nt,0.894,nt,nt,nt,nt,nt,nt,nt
CC1C/C(=N/NC(=O)c2cccc(F)c2)c2ccc(O)cc2C1 (configuration not stated),-5.6,i,-12.1,i,nt,8.9,nt,nt,nt,nt,nt,nt
COc1cccc(Cn2cnc3c(NS(=O)(=O)c4cc(Cl)ccc4Cl)c(C)c(C)cc32)c1,180.0,i,-1.0,i,nt,10.0,0.00911,0.00913*,0.0307,?,0.0259,?
CSc1ccc(/C=C/C(=O)OCC(=O)N2CCN(S(=O)(=O)c3ccc(C)cc3C)CC2)cc1,0.6,nt,nt,nt,nt,nt,nt,nt,nt,nt,nt,nt
CC1CN(S(=O)(=O)c2ccc(NC(=O)CCN3C(=O)c4ccccc4C3=O)cc2)CC(C)O1 (configuration not stated),4.2,i,-9.9,i,-3.86*,3.0,0.0156,0.00447,0.0294,0.0074,0.0165,0.0107
C/C=C/c1ccc(OCCN2CCc3ccccc3C2)c(OC)c1,8.2,i,-17.5,i,-1.22,14.4,nt,nt,nt,nt,nt,nt
CC1CCCC(C)N1C(=O)CSc1ccc(-c2ccc3c(c2)OCCO3)nn1 (configuration not stated),-6.7,i,-7.7,i,nt,13.5,nt,nt,nt,nt,nt,nt
O=C(Nc1nnc(C2=COCCO2)o1)c1ccc(Cc2ccccc2)cc1,0.8,i,-3.7,i,7.3*,16.3,0.00666,0.0195*,0.0311,0.0157*,?,0.0188*
COC(=O)c1ccccc1NC(=O)CSc1ccc(C)cc1,-35.1,i,-13.5,i,-4.3*,-0.4,0.00829,?,0.0331,0.00626,0.0204,0.0105
CN(C)S(=O)(=O)c1ccc(C(=O)OCC(=O)NCc2ccccc2)cc1,-14.5,i,-2.6,i,0.346,-25.7,nt,nt,nt,nt,nt,nt
CCC(Oc1ccccc1)C(=O)Nc1ccc(C)c(S(=O)(=O)N2CCOCC2)c1 (configuration not stated),-12.3,i,-20.0,i,nt,8.2,nt,nt,nt,nt,nt,nt
O=C(NCc1ccc2c(c1)OCO2)C1CCCN1C(=O)Nc1cccc(F)c1 (configuration not stated),-30.9,i,-0.3,i,-0.28,7.9,nt,nt,nt,nt,nt,nt
COc1ccccc1NC(=O)C(C)OC(=O)C1CC(=O)N(c2ccc3c(c2)OCCO3)C1 (configuration not stated),607.8,i,-12.9,i,nt,11.5,nt,nt,nt,nt,nt,nt
CCC(Sc1nc(C)cc(=O)[nH]1)C(=O)Nc1nc(-c2ccccc2)cs1 (configuration not stated),29.2,i,-21.7,i,-5.25*,-0.3,0.00456,0.00547,0.0211*,0.00598*,0.0121*,0.00974
CC(C)c1nnc(NC(=O)c2cccnc2)s1,-5.9,i,-8.7,i,7.83*,27.1,0.016,0.00509,0.0265,0.00731,0.0162,0.0108
O=C(CSc1nnc(CNc2ccccc2)o1)c1ccc2c(c1)OCCO2,90.1,i,1.2,i,-4.39*,38.6,0.00592,?,0.0238*,0.00833,?,0.0111
COc1ccccc1C(=O)Nc1ccc2c(c1)n(C)c(=O)n2C,417.9,i,-8.1,i,nt,12.8,nt,nt,nt,nt,nt,nt
O=C(NC(=S)Nc1ccccc1N1CCCC1)c1ccc(F)cc1,-0.4,i,-9.4,i,16*,24.1,0.0178*,0.0502*,0.0352,0.0484*,0.0393*,0.0154*
COc1ccc(O)c(C(=O)CC(=O)c2ccc(F)cc2)c1,14.2,i,-0.6,i,23.4*,46.9,?,0.0698*,0.0353,?,0.0543*,?
COCCN1CCN(C(=O)C2CCC(=O)N(Cc3cccc(C(F)(F)F)c3)C2)CC1 (configuration not stated),-5.0,i,-3.0,i,nt,3.0,nt,nt,nt,nt,nt,nt
O=c1cc(CSc2nnnn2-c2ccccc2)nc2scc(-c3ccccc3)n12,-2.0,i,-6.7,i,-4.71*,19.5,0.00883,0.00724,0.0235*,0.00652,0.0127*,0.00936
SMILES,Mot1-301 SUMO,KCNQ1 act,hERG protect,KCNQ1 inh,Cl transport mod,AI-2 QS modul,KCC2 sec1,KCC2 bumet counter,KCC2 sec2,HEK counter1,KCC2 ouabain,HEK293 Tl flux2
Cc1onc(C(=O)N2CCN(Cc3ccccc3)CC2)c1[N+](=O)[O-],105.8,i,-7.5,i,-4.1*,?,0.00884,0.00654,?,0.00749,0.0194*,0.0104
CCOc1cc(/C=C(/C#N)c2ccc(F)cc2)ccc1OCc1ccc(C(=O)O)o1,-1.7,i,-34.3,i,-4.91*,21.4,0.0159,0.00405,0.0237*,0.00547*,0.0123*,?
O=C(CCn1c(=O)c2ccccc2n(Cc2cccc([N+](=O)[O-])c2)c1=O)N1CCc2ccccc2C1,2.8,i,-9.5,i,-3.13*,11.7,0.00683,0.00466,0.0338,0.00671,0.0178*,0.0109
c1ccc(-c2nc(N3CCNCC3)nc3ccccc23)cc1,4.6,i,-11.4,i,-0.117,0.6,nt,nt,nt,nt,nt,nt
CCN(CCCn1c(=S)[nH]c2ncccc2c1=O)c1ccccc1,10.0,i,38.2*,i,78.4*,7.9,0.0186*,0.142*,0.0382,0.116*,0.119*,0.0228*
COc1cccc(C(=O)Nc2nnc(-c3ccc(Cl)cc3)o2)c1,34.9,i,-6.8,i,45.6*,-87.2*,?,0.111*,0.0945*,0.0954*,0.101*,0.0893*
